Test results as given in ChEMBL document CHEMBL4270573, “Novel nicotinoyl pyrazoline derivates bearing N-methyl indole moiety as antitumor agents: Design, synthesis and evaluation” (Eur J Med Chem, 2018).
Activity calls are given as the source filed them. No cut-off for these calls is given here.

Experiments:
[1] = tested on: Mus musculus; test: Hepatotoxicity in nude mouse xenografted with human HeLa cells assessed as edema in liver at 10 to 20 mg/kg, ip after 14 days by hematoxylin and eosin staining based microscopic analysis; format: toxicity, organism-based; conditions: in vivo, 336 h
Procedure, shortened: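 HeLa xenograft nude mice with tumours near 100 mm³, randomised to four groups of 28 mice in total. Dosing was intraperitoneal: vehicle, CA-4 10 mg/kg, or test compound at 10 or 20 mg/kg, continued for 14 days. Heart, liver, kidney and spleen were then H&E-stained and examined for inflammatory infiltration, edema, necrosis and cell morphology.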

[2] = tested on: HeLa; test: Cell cycle arrest in human HeLa cells assessed as accumulation at G2/M phase at 0.040 uM after 24 hrs by propidium iodide staining based flow cytometric analysis (reference value: 17.72%); format: functional
Procedure, shortened: (§1)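 HepG2 and HeLa cells were exposed to 0, 0.020, 0.040, 0.060, 0.080 or 0.10 µM for 6, 12 or 24 h. DNA content was stained with propidium iodide and analysed by flow cytometry to give the percentage of cells in G0/G1, S and G2/M phases; sub-G1 cells were also recorded.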

[3] = tested on: HepG2; test: Cell cycle arrest in human HepG2 cells assessed as accumulation at G0/G1 phase at 0.020 uM after 24 hrs by propidium iodide staining based flow cytometric analysis (reference value: 55.63%); format: functional; procedure, shortened: as §1
[4] = tested on: HepG2; test: Cell cycle arrest in human HepG2 cells assessed as accumulation at S phase at 0.060 uM after 24 hrs by propidium iodide staining based flow cytometric analysis (reference value: 20.40%); format: functional; procedure, shortened: as §1
[5] = tested on: HeLa; test: Induction of apoptosis in human HeLa cells assessed as necrotic cells at 0.020 uM after 24 hrs by Annexin V-FITC/propidium iodide staining based flow cytometric analysis (reference value: 0.242%); format: functional
Procedure, shortened: (§2)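 HepG2 and HeLa cells were exposed to 0, 0.02, 0.040, 0.060, 0.080 and 0.10 µM for 6, 12 and 24 h. Cells were double-stained with Annexin V-FITC/PI and read by flow cytometry. Apoptotic rate was the percentage of FITC-positive cells, counting early plus late apoptotic.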

[6] = tested on: HeLa; test: Induction of apoptosis in human HeLa cells assessed as viable cells at 0.020 uM after 24 hrs by Annexin V-FITC/propidium iodide staining based flow cytometric analysis (reference value: 88.6%); format: functional; conditions: read-out: Activity; procedure, shortened: as §2
[7] = tested on: HeLa; test: Induction of apoptosis in human HeLa cells assessed as necrotic cells at 0.040 uM after 24 hrs by Annexin V-FITC/propidium iodide staining based flow cytometric analysis (reference value: 0.242%); format: functional; procedure, shortened: as §2
[8] = tested on: HeLa; test: Induction of apoptosis in human HeLa cells assessed as viable cells at 0.040 uM after 24 hrs by Annexin V-FITC/propidium iodide staining based flow cytometric analysis (reference value: 88.6%); format: functional; conditions: read-out: Activity; procedure, shortened: as §2
[9] = tested on: HeLa; test: Induction of apoptosis in human HeLa cells assessed as early apoptotic cells at 0.10 uM after 24 hrs by Annexin V-FITC/propidium iodide staining based flow cytometric analysis (reference value: 6.17%); format: functional; procedure, shortened: as §2
[10] = tested on: HeLa; test: Induction of apoptosis in human HeLa cells assessed as viable cells at 0.10 uM after 24 hrs by Annexin V-FITC/propidium iodide staining based flow cytometric analysis (reference value: 88.6%); format: functional; conditions: read-out: Activity; procedure, shortened: as §2
[11] = tested on: HepG2; test: Induction of apoptosis in human HepG2 cells assessed as necrotic cells at 0.020 uM after 24 hrs by Annexin V-FITC/propidium iodide staining based flow cytometric analysis (reference value: 0.270%); format: functional; procedure, shortened: as §2
[12] = tested on: HepG2; test: Induction of apoptosis in human HepG2 cells assessed as early apoptotic cells at 0.060 uM after 24 hrs by Annexin V-FITC/propidium iodide staining based flow cytometric analysis (reference value: 2.31%); format: functional; procedure, shortened: as §2
[13] = tested on: HepG2; test: Induction of apoptosis in human HepG2 cells assessed as necrotic cells at 0.080 uM after 24 hrs by Annexin V-FITC/propidium iodide staining based flow cytometric analysis (reference value: 0.270%); format: functional; procedure, shortened: as §2
[14] = tested on: HepG2; test: Induction of apoptosis in human HepG2 cells assessed as late apoptotic cells at 0.10 uM after 24 hrs by Annexin V-FITC/propidium iodide staining based flow cytometric analysis (reference value: 2.93%); format: functional; procedure, shortened: as §2
[15] = tested on: HepG2; test: Induction of apoptosis in human HepG2 cells assessed as necrotic cells at 0.10 uM after 24 hrs by Annexin V-FITC/propidium iodide staining based flow cytometric analysis (reference value: 0.270%); format: functional; procedure, shortened: as §2
[16] = tested on: HepG2; test: Induction of apoptosis in human HepG2 cells assessed as viable cells at 0.10 uM after 24 hrs by Annexin V-FITC/propidium iodide staining based flow cytometric analysis (reference value: 94.5%); format: functional; conditions: HepG2, 24 h, read-out: Activity; procedure, shortened: as §2
[17] = tested on: HeLa; test: Antitumor activity against human HeLa cells xenografted in nude mouse assessed as tumor volume at 20 mg/kg, ip after 14 days (reference value: 2292.17 mm3); format: functional
[18] = tested on: HeLa; test: Antitumor activity against human HeLa cells xenografted in nude mouse assessed as tumor weight at 10 mg/kg, ip after 14 days (reference value: 1.54 g); format: functional
[19] = tested on: HeLa; test: Antitumor activity against human HeLa cells xenografted in nude mouse assessed as tumor weight at 20 mg/kg, ip after 14 days (reference value: 1.54 g); format: functional
[20] = target: T1, Tubulin (Homo sapiens) (UniProt P68371+Q9H4B7+P0DPH7+P68366+Q13509+Q71U36+P04350+Q3ZCM7+P07437+P68363+Q9BQE3+Q6PEY2+Q13885+Q9BVA1+Q9BUF5); test: Inhibition of tubulin polymerization in human HeLa cells assessed as abnormal microtubule network formation at 0.04 to 0.1 uM after 12 hrs by DAPI staining based immunofluorescence confocal laser scanning microscopic analysis; format: cell-based
[21] = Selectivity index, ratio of CC50 for HEK293T cells to GI50 for human HepG2 cells; format: toxicity; conditions: HEK293T cells and HepG2 cells, read-out: Selectivity Index
Procedure, shortened: (§3)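 Ratio CC50/GI50: CC50 is the concentration reducing non-tumour 293T cell proliferation by 50%; GI50 is the concentration reducing cancer cell proliferation by 50%.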

[22] = Selectivity index, ratio of CC50 for HEK293T cells to GI50 for human HeLa cells; format: toxicity; conditions: HEK293T cells and HeLa cells, read-out: Selectivity Index; procedure, shortened: as §3
[23] = target: T1, Tubulin (Homo sapiens); test: Inhibition of tubulin polymerization in human HepG2 cells assessed as multinucleated cell formation at 0.04 to 0.1 uM after 12 hrs by DAPI staining based immunofluorescence confocal laser scanning microscopic analysis
[24] = tested on: HeLa; test: Antitumor activity against human HeLa cells xenografted in nude mouse assessed as relative tumor growth inhibition at 20 mg/kg, ip after 14 days (reference value: 59.92%); format: functional; conditions: 336 h, read-out: TGI
[25] = tested on: Mus musculus; test: Nephrotoxicity in nude mouse xenografted with human HeLa cells assessed as edema in kidney at 10 to 20 mg/kg, ip after 14 days by hematoxylin and eosin staining based microscopic analysis; format: toxicity, organism-based; conditions: in vivo, 336 h
[26] = tested on: Mus musculus; test: Cardiotoxicity in nude mouse xenografted with human HeLa cells assessed as necrosis in heart at 10 to 20 mg/kg, ip after 14 days by hematoxylin and eosin staining based microscopic analysis; format: toxicity, organism-based; conditions: in vivo, 336 h
Procedure, shortened: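 Excised tumours and heart, liver, kidney and spleen were H&E-stained and examined microscopically. Tumour scoring covered cell arrangement and necrosis. Organ scoring covered inflammatory infiltration, edema, necrosis and cell morphology.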

COc1cccc(C2=NN(C(=O)c3ccc(C)nc3)C(c3cn(C)c4ccc(OC)cc34)C2)c1 (stereo unspecified)
Activity [1]: Non-Toxic
Activity [2]: 27.81%
Activity [3]: 41.26%
Activity [4]: 22.17%
Activity [5]: 0.12%
viability at 0.02 µM [6]: 88.7%
Activity [7]: 0.512%
viability at 0.04 µM [8]: 84.5%
Activity [9]: 32.8%
viability at 0.1 µM [10]: 58.2%
Activity [11]: 0.771%
Activity [12]: 7.94%
Activity [13]: 2.95%
Activity [14]: 8.33%
Activity [15]: 2.46%
viability at 0.1 µM [16]: 70.7%
Activity [17]: 881.93 mm3
Activity [18]: 0.91 g
Activity [19]: 0.53 g
inhibition [20]: Active
selectivity ratio [21]: 3 to 10
selectivity ratio [22]: 3 to 10
inhibition [23]: Active
inhibition in vivo at 20 mg/kg [24]: 61.5%
Activity [25]: Non-Toxic
Activity [26]: Non-Toxic
